Measurements from different studies.
KCNU1: KCNU1 (Homo sapiens, UniProt A8MYU2)
CA9: Carbonic anhydrase 9 (CA9, Homo sapiens, UniProt Q16790)
MAOB: Amine oxidase [flavin-containing] B (MAOB, Homo sapiens, UniProt P27338)
Adora1: Adenosine receptor A1 (Adora1, Rattus norvegicus, UniProt P25099)
SIRT5: NAD-dependent protein deacylase sirtuin-5, mitochondrial (SIRT5, Homo sapiens, UniProt Q9NXA8)
CHRM4: Muscarinic acetylcholine receptor M4 (CHRM4, Homo sapiens, UniProt P08173)

The inhibition of `O=c1c2ccccc2c(Cc2ccc(Cl)cc2)nn1C1CCCNCC1` (stereo not drawn) is reported as 34% (KCNU1; ion current, inhibitor, patch clamp; HEK293; 10 µM).
With `CCOC(=O)C1CSc2[nH]c(=O)sc2C1c1cn(-c2ccccc2)nc1-c1ccc(Br)cc1` (stereo not drawn) the inhibition was 42.2% (CA9; enzyme activity, inhibitor; 0.1 µM).
`Cn1cnc(Br)c1C1=CN(c2ncnc3[nH]cnc23)CCS1` has an inhibition of 72.2% (Dual specificity tyrosine-phosphorylation-regulated kinase 4 (DYRK4, Homo sapiens, UniProt Q9NR20); enzyme activity, inhibitor, radiometric; 2 µM).
With `CCOC(=O)C1CSc2[nH]c(=O)sc2C1c1cn(-c2ccccc2)nc1-c1ccc(C)cc1` (stereo not drawn) the inhibition was 35.5% (CA9; enzyme activity, inhibitor; 0.1 µM).
`CS(=O)(=O)Nc1cccc2cccnc12` has an inhibition of > 21% (Lactoylglutathione lyase (GLO1, Homo sapiens, UniProt Q04760); enzyme activity, inhibitor, absorbance; 50 µM).
`CNC(=O)c1csc(Nc2cccc(C)n2)n1` has an inhibition of 53% (MAOB; enzyme activity, inhibitor, fluorescence; 30 µM).
With `CCCCCC(C)N1CCCn2c1nc1c2c(=O)n(C)c(=O)n1C` (stereo not drawn) the inhibition was 30% (Adora1; ligand displacement, radioligand; 25 µM, cell membranes).
`O=C(Nc1ccc(C(F)(F)F)cc1C(F)(F)F)c1cc(Cl)ccc1O` gave an inhibition of 84% (MAOB; enzyme activity, inhibitor; 1 µM, 20 min).
`N#CC1CSc2[nH]c(=O)sc2C1c1cn(-c2ccccc2)nc1-c1ccc(Br)cc1` (stereo not drawn) gave an inhibition of 60.1% (CA9; enzyme activity, inhibitor; 0.1 µM).
For `Cc1ccc(C(=O)Nc2ccc(S(=O)(=O)O)c3cc(S(=O)(=O)O)cc(S(=O)(=O)O)c23)cc1NC(=O)c1cccc(NC(=O)Nc2cccc(C(=O)Nc3cc(C(=O)Nc4ccc(S(=O)(=O)O)c5cc(S(=O)(=O)O)cc(S(=O)(=O)O)c45)ccc3C)c2)c1`, the inhibition was 85% (SIRT5; enzyme activity, inhibitor; 100 µM).
`O=C(Nc1ccc(Br)cc1)c1ccccn1` has an inhibition of 85% (MAOB; enzyme activity, inhibitor; 1 µM, 20 min).
`CCOC(=O)C1CSc2[nH]c(=O)sc2C1c1cn(-c2ccccc2)nc1-c1ccc(Cl)cc1` (stereo not drawn) gave an inhibition of 12% (CA9; enzyme activity, inhibitor; 10 nM).
`O=C(Nc1ccccc1)c1ccc(Cl)cc1` gave an inhibition of 24% (MAOB; enzyme activity, inhibitor; 1 µM, 20 min).
With `Oc1cccc(Nc2nc(-c3ccc(F)cc3F)cs2)c1` the inhibition was -4.3% (Endothelin receptor type B (EDNRB, Homo sapiens, UniProt P24530); cell-free assay; 10 µM).
For `C#CCN1CCCn2c1nc1c2c(=O)n(C)c(=O)n1C`, the inhibition was 46% (Adora1; ligand displacement, radioligand; 25 µM, cell membranes).
The inhibition of `Cc1ccc(NC(=O)c2cc(Cl)ccc2O)cc1[N+](=O)[O-]` is reported as 85% (MAOB; enzyme activity, inhibitor; 1 µM, 20 min).
With `CN(C)C1CCN(CC#Cc2nn(C3CCCC3)c3nc(NCc4ccccc4)ncc23)C1` (stereo not drawn) the inhibition was 78% (Serine/threonine-protein kinase 26 (STK26, Homo sapiens, UniProt Q9P289); enzyme activity, inhibitor, FRET; 10 µM).
`CCCNc1nc2ccccc2n1Cc1ccc(Cl)cc1` has an inhibition of -7.49% (CHRM4; ligand displacement; 10 µM).
`Cc1cc([N+](=O)[O-])ccc1NC(=O)c1cc(Cl)ccc1O` has an inhibition of 5% (MAOB; enzyme activity, inhibitor; 1 µM, 20 min).
For `CCOC(=O)C1CSc2[nH]c(=O)sc2C1c1cn(-c2ccccc2)nc1-c1ccc(OC)cc1` (stereo not drawn), the inhibition was 53.6% (CA9; enzyme activity, inhibitor; 0.1 µM).
With `N#Cc1ccc(NC(=O)c2ccc3c(c2)OCO3)cc1` the inhibition was 87% (MAOB; enzyme activity, inhibitor; 1 µM, 20 min).
`C=CN1CCCn2c1nc1c2c(=O)n(C)c(=O)n1C` has an inhibition of 30% (Adora1; ligand displacement, radioligand; 25 µM, cell membranes).
`COc1cc(NC(C)=O)c(Cl)cc1C(=O)Nc1nccs1` gave an inhibition of 16.7% (CHRM4; cell-free assay; 10 µM).
`COc1cc([N+](=O)[O-])ccc1NC(=O)c1ccccc1` has an inhibition of 14% (MAOB; enzyme activity, inhibitor; 1 µM, 20 min).
`Cc1ccc(-n2nc(C(C)(C)C)cc2NC(=O)Nc2ccc(OCCN3CCOCC3)c3ccccc23)cc1` has an inhibition of 17% (Tyrosine-protein phosphatase non-receptor type 2 (PTPN2, Homo sapiens, UniProt P17706); enzyme activity, inhibitor; 10 µM).
`CCN1CCCn2c1nc1c2c(=O)n(C)c(=O)n1C` gave an inhibition of 42% (Adora1; ligand displacement, radioligand; 25 µM, cell membranes).
For `O=C1NC(=S)C(=Cc2cn(-c3ccccc3)nc2-c2ccc(Br)cc2)S1`, the inhibition was 83.7% (CA9; enzyme activity, inhibitor; 10 µM).
`CCOc1ccc(C(=O)Nc2ccc([N+](=O)[O-])cc2Cl)cc1OCC` gave an inhibition of 34% (MAOB; enzyme activity, inhibitor; 1 µM, 20 min).
The inhibition of `N=c1n(CCN2CCCCC2)c2ccccc2n1CC(O)c1cccc(Br)c1` (stereo not drawn) is reported as 17% (KCNU1; ion current, inhibitor, patch clamp; HEK293; 10 µM).
`CC(C)CC(C)N1CCCn2c1nc1c2c(=O)n(C)c(=O)n1C` (stereo not drawn) gave an inhibition of 30% (Adora1; ligand displacement, radioligand; 25 µM, cell membranes).
The inhibition of `CCOC(=O)C1CSc2[nH]c(=O)sc2C1c1cn(-c2ccccc2)nc1-c1ccccc1` (stereo not drawn) is reported as 75.5% (CA9; enzyme activity, inhibitor; 10 µM).
With `O=C(c1ccc(Cl)cc1)N(Cc1ccccc1)C1CCCCC1` the inhibition was -0.7% (Histamine H1 receptor (HRH1, Homo sapiens, UniProt P35367); cell-free assay; 10 µM).
The inhibition of `Cc1ccc(C(=O)Nc2ccc(S(=O)(=O)O)c3cc(S(=O)(=O)O)cc(S(=O)(=O)O)c23)cc1NC(=O)c1cccc(NC(=O)Nc2cccc(C(=O)Nc3cc(C(=O)Nc4ccc(S(=O)(=O)O)c5cc(S(=O)(=O)O)cc(S(=O)(=O)O)c45)ccc3C)c2)c1` is reported as > 60% (SIRT5; enzyme activity, inhibitor; 1 mM).
